# Screen size: about 130,000 compounds; about 1,000 (0.77%) were called active. Another 1% or so got no clear call; they are omitted. This is one part of a sample in which actives are shown more often than they occur.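 The calls were made as follows: active = activation at 2 µM above a set limit, confirmed on inspection of the cell images; inconclusive = above the set limit but not confirmed on image inspection; inactive = the rest.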
# Experiment: activators of insulin promoter-driven GFP, primary screen, imaging, TRM-6 cells (human fetal islet line), eGFP reporter, cell count (AID 1296;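 as to activation: share of cells whose green reporter signal exceeds an intensity cutoff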)
# Details: at 2 µM; activation: stronger effect = higher value, plate-scaled: unstimulated 0, stimulated control 100; normalized cell count: measured here: cell count (toxicity)
# Outline: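 test system = TRM-6 insulin promoter–eGFP reporter cells | benchmarks = stimulated versus unstimulated wells as plate controls | read-out basis = percent cells above green-intensity threshold, converted to percent activation versus plate controls | detection = fixed-cell fluorescence microscopy, eGFP plus Hoechst | incubation = tamoxifen pre-incubation 15 h overnight, then compound exposure 48 h at 37 °C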
SMILES,activation,normalized cell count [%]
CCOC(=O)c1c(NC(=O)C2CC=CCC2C(=O)O)sc(C)c1CC (stereo unspecified),-5.88% (inactive),110
CC1(C)CC(=O)c2cnc3nc4ccccc4n3c2C1,-76.2% (inactive),56.3
CCOc1cc(/C=C2/C(=N)N3OC(C)=CC3=NC2=O)ccc1OC,6.67% (inactive),55.1
CC(=O)c1cc(-c2ccccc2)n(CCC(=O)NC2CCCCCC2)c1C,5.71% (inactive),127
COC(=O)c1cc(C(=O)CSc2nc(C)cc(C)n2)ccc1O,-5.56% (inactive),111
CN(CC(=O)NC1CCCC1)S(=O)(=O)c1cnc[nH]1,-7.14% (inactive),85
CCOC(=O)c1c(NC(=O)CSc2nnc(C)c(=O)[nH]2)sc2c1CCC2,8.33% (inactive),125
COc1ccc(C(=O)NC(=S)NNC(=O)CCc2ccccc2)cc1,-3.57% (inactive),91.6
CC(=O)NCCC(=O)Nc1nc(C)c(Cc2ccc3c(c2)OCO3)s1,0% (inactive),42.1
CCn1c(Cc2cccs2)nnc1SCC(=O)c1ccc(C)cc1,433% (active),93.9
CC1C/C(=N/NC(=O)c2cccs2)CC(C)(C)C1 (stereo unspecified),7.25% (inactive),112
CC(O)c1nc2ccccc2n1Cc1ccc([N+](=O)[O-])cc1 (stereo unspecified),-2.94% (inactive),149
CCC(C)NC(=O)c1nn(C)c(=O)c2ccccc12 (stereo unspecified),-5.56% (inactive),169
COc1ccc(OC(C)C(=O)Nc2cccnc2)cc1 (stereo unspecified),-8.57% (inactive),50
COC(=O)CSc1nnc(-c2cccnc2)o1,5.13% (inactive),134
CS(=O)(=O)N(CC(=O)Nc1ccc(Cl)c(Cl)c1)C1CCCCC1,5.71% (inactive),124
O=C(Nc1ccncc1)c1c(F)cccc1F,-5.26% (inactive),90.9

SMILES,activation,normalized cell count [%]
O=C(CSc1nnc(Cn2cnc3ccccc32)o1)c1ccccc1,0% (inactive),112
Cc1ccccc1NC(=O)C(C)c1ccc(-c2ccccc2)c(F)c1 (stereo unspecified),-2.7% (inactive),168
COc1ccc(OCC(=O)N2CCN(C(=O)c3cccs3)CC2)cc1,9.09% (inactive),125
Cc1cc(C)c2c(n1)nn1c(N3CCN(c4cccc(Cl)c4)CC3)cc(C)nc21,141% (inactive),99.8
CCS(=O)(=O)c1ccc2oc(SCC(=O)N3c4ccccc4CC3C)nc2c1 (stereo unspecified),457% (active),101
Cc1noc(C)c1CCC(=O)O,5.56% (inactive),134
Cc1cccc(NC(=O)COc2ccccc2C)n1,406% (active),56.6
Cc1cccc(C)c1OC(=O)CSc1nnc(-c2ccccc2)o1,487% (active),75.9
O=C(CSc1nnc(-c2c[nH]c3ccccc23)o1)c1ccccc1,0% (inactive),133
Cc1ccc2cc3cc(C(=O)N4CCCCCC4)oc3nc2c1,183% (active),233
COc1ccc(OC)c(CNC(=O)c2cc(=O)[nH]c3ccc(S(=O)(=O)N4CCCC4)cc23)c1,0% (inactive),73.7
N#C/C(=C\C1=C(N2CCOCC2)C(=C\c2ccccc2)/CC1)C(=O)Nc1ccccc1F,525% [fluoresces] (active),109
Cc1cs/c(=N\N=C\c2ccc(O)cc2)n1Cc1ccco1,-7.69% (inactive),109
CSc1ccccc1NC(=O)Cc1ccc(Br)cc1,-3.85% (inactive),70.6
O=C1C(Cl)=C(N2CCOCC2)C(=O)N1c1ccccc1,0% (inactive),129
COc1ccc(CC(=O)NCc2nnc(SCC(=O)Nc3nccs3)n2C)cc1,330% (active),83.7

# Source: PubChem BioAssay AID1296 (Columbia University Molecular Screening Center, 2008)
